{"source": "ChEMBL document CHEMBL3352416", "about": "“Discovery of carbohybrid-based 2-aminopyrimidine analogues as a new class of rapid-acting antimalarial agents using image-based cytological profiling assay” (J Med Chem, 2014)", "key": {"[1]": {"test": "Half life in Sprague-Dawley rat at 1 mg/kg, ip", "type": "ADME, organism-based", "parameters": "dose 1 mg/kg, route intraperitoneal", "settings": "in vivo"}, "Plasmodium falciparum [2]": {"tested_on": "Plasmodium falciparum", "test": "Antimalarial activity against Plasmodium falciparum W2 by automated image mining based cytological profiling assay", "type": "functional, organism-based", "outline": "(§1)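 Parasite cultures in 384-well format, read by automated imaging. Infected erythrocytes detected by DAPI nuclear staining against WGA-AlexaFluor 488 host-cell stain, and viability by Mitotracker Red CMXRos. Total culture parasitaemia quantified. EC50 given as mean±SD of two independent experiments, each in duplicate.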"}, "[3]": {"test": "AUC in Sprague-Dawley rat at 5 mg/kg, ip", "type": "ADME, organism-based", "parameters": "dose 5 mg/kg, route intraperitoneal", "settings": "plasma"}, "Plasmodium falciparum [4]": {"tested_on": "Plasmodium falciparum", "test": "Antimalarial activity against tightly synchronized Plasmodium falciparum K1 assessed as parasite stage accumulation index at schizonts stages at 10 uM treated at 6 to 30 hrs post-invasion by automated image mining based cytological profiling assay", "type": "functional, organism-based"}, "Plasmodium falciparum [5]": {"tested_on": "Plasmodium falciparum", "test": "Antimalarial activity against Plasmodium falciparum K1 by automated image mining based cytological profiling assay", "type": "functional, organism-based", "outline": "as §1"}, "Plasmodium falciparum [6]": {"tested_on": "Plasmodium falciparum", "test": "Antimalarial activity against tightly synchronized Plasmodium falciparum K1 assessed as parasite stage accumulation index at trophozoites stages at 10 uM treated at 6 to 30 hrs post-invasion by automated image mining based cytological profiling assay", "type": "functional, organism-based"}, "[7]": {"test": "AUC in Sprague-Dawley rat at 1 mg/kg, ip", "type": "ADME, organism-based", "parameters": "dose 1 mg/kg, route intraperitoneal", "settings": "plasma"}, "Plasmodium chabaudi [8]": {"tested_on": "Plasmodium chabaudi", "test": "Antimalarial activity against Plasmodium chabaudi infected in BALB/c mouse assessed as reduction in blood parasitaemia level at 3 to 30 mg/kg, ip treated on day 1 to day 3 post-infection measured on day 4 post-infection by Giemsa staining based light microscopy", "type": "functional, organism-based", "outline": "(§2)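 Groups of five BALB/c mice infected i.p. with 2 × 10^7 P. chabaudi-parasitized erythrocytes. Day 1 pre-treatment parasitaemia read from tail-blood thin smears, then i.p. dosing at 0.03, 0.3, 3, 10 or 30 mg/kg, repeated for two more days. Day 4 parasitaemia scored by light microscopy of Giemsa-stained thin smears; dose-response evaluated by probit analysis.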"}, "Plasmodium falciparum [9]": {"tested_on": "Plasmodium falciparum", "test": "Antimalarial activity against tightly synchronized Plasmodium falciparum K1 assessed as parasite stage accumulation index at late ring stages at 10 uM treated at 6 to 30 hrs post-invasion by automated image mining based cytological profiling assay", "type": "functional, organism-based"}, "[10]": {"test": "Tmax in Sprague-Dawley rat at 5 mg/kg, ip", "type": "ADME, organism-based", "parameters": "dose 5 mg/kg, route intraperitoneal", "settings": "in vivo"}, "[11]": {"test": "Selectivity index, ratio of CC50 for human HepG2 cells to EC50 for Plasmodium falciparum", "type": "toxicity, cell-based", "settings": "read-out: Ratio CC50/EC50", "outline": "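Ratio of HepG2 CC50 (resazurin assay) to the highest EC50 among P. falciparum K1, HB3 and W2. Parasite EC50 values are means of two independent experiments, each run in duplicate.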"}, "Plasmodium falciparum [12]": {"tested_on": "Plasmodium falciparum", "test": "Antimalarial activity against Plasmodium falciparum HB3 by automated image mining based cytological profiling assay", "type": "functional", "outline": "as §1"}, "[13]": {"test": "Stability in mouse liver microsomes assessed as remaining compound level at 1 uM incubated for 5 mins in presence of NADPH measured after 30 mins by LC/MS/MS method", "type": "ADME", "settings": "read-out: Stability", "outline": "(§3)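 Percent parent compound remaining after 30 min incubation with liver microsomes; n = 3.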"}, "Plasmodium chabaudi [14]": {"tested_on": "Plasmodium chabaudi", "test": "Antimalarial activity against Plasmodium chabaudi infected in BALB/c mouse assessed as reduction in parasitaemia level treated intraperitoneally on day 1 to day 3 post-infection measured on day 4 post-infection by Giemsa staining based light microscopy", "type": "functional", "outline": "as §2"}, "[15]": {"test": "Cmax in Sprague-Dawley rat at 1 mg/kg, ip", "type": "ADME, organism-based", "parameters": "dose 1 mg/kg, route intraperitoneal", "settings": "in vivo"}, "[16]": {"test": "Stability in human liver microsomes assessed as remaining compound level at 1 uM incubated for 5 mins in presence of NADPH measured after 30 mins by LC/MS/MS method", "type": "ADME", "settings": "read-out: Stability", "outline": "as §3"}, "Plasmodium chabaudi [17]": {"tested_on": "Plasmodium chabaudi", "test": "Antimalarial activity against Plasmodium chabaudi infected in BALB/c mouse assessed as reduction in accumulation of ring-stage parasites level at 3 to 30 mg/kg, ip treated on day 1 to day 3 post-infection measured on day 4 post-infection by Giemsa staining based light microscopy", "type": "functional, organism-based", "outline": "as §2"}, "Plasmodium falciparum [18]": {"tested_on": "Plasmodium falciparum", "test": "Antimalarial activity against tightly synchronized Plasmodium falciparum K1 assessed as parasite stage accumulation index at early ring stages at 10 uM treated at 6 to 30 hrs post-invasion by automated image mining based cytological profiling assay", "type": "functional, organism-based"}, "[19]": {"test": "Tmax in Sprague-Dawley rat at 1 mg/kg, ip", "type": "ADME, organism-based", "parameters": "dose 1 mg/kg, route intraperitoneal", "settings": "in vivo"}, "[20]": {"test": "Cmax in Sprague-Dawley rat at 5 mg/kg, ip", "type": "ADME, organism-based", "parameters": "dose 5 mg/kg, route intraperitoneal", "settings": "in vivo"}, "[21]": {"test": "Half life in Sprague-Dawley rat at 5 mg/kg, ip", "type": "ADME, organism-based", "parameters": "dose 5 mg/kg, route intraperitoneal", "settings": "in vivo"}}, "note": "The source made the active and inactive calls. No cut-off for these calls is given here.", "data": [{"smiles": "COc1ccc(CO[C@@H]([C@H](COC(c2ccccc2)(c2ccccc2)c2ccccc2)N=[N+]=[N-])[C@H](OCc2ccc(OC)cc2)c2cnc(N(C)C)nc2)cc1", "values": [{"measurement": "half-life", "setting": "[1]", "value": 6.36, "unit": "h"}, {"measurement": "EC50", "setting": "Plasmodium falciparum [2]", "value": 80, "unit": "nM"}, {"measurement": "AUC", "setting": "[3]", "value": 26600, "unit": "ng·h/mL"}, {"measurement": "Activity", "setting": "Plasmodium falciparum [4]", "value": "Active"}, {"measurement": "EC50", "setting": "Plasmodium falciparum [5]", "value": 92, "unit": "nM"}, {"measurement": "Activity", "setting": "Plasmodium falciparum [6]", "value": "Active"}, {"measurement": "AUC", "setting": "[7]", "value": 8200, "unit": "ng·h/mL"}, {"measurement": "inhibition", "setting": "Plasmodium chabaudi [8]", "value": "Active"}, {"measurement": "Activity", "setting": "Plasmodium falciparum [9]", "value": "Active"}, {"measurement": "Tmax", "setting": "[10]", "value": 4, "unit": "h"}, {"measurement": "selectivity ratio", "setting": "[11]", "value": "> 1000"}, {"measurement": "EC50", "setting": "Plasmodium falciparum [12]", "value": 80, "unit": "nM"}, {"measurement": "remaining at 0.5 h, 1 µM", "setting": "[13]", "value": 81.6, "unit": "%"}, {"measurement": "inhibition", "setting": "Plasmodium chabaudi [14]", "value": "Dose dependent effect"}, {"measurement": "ED50", "setting": "Plasmodium chabaudi [14]; ip", "value": 0.12, "unit": "mg/kg"}, {"measurement": "Cmax", "setting": "[15]", "value": 1030, "unit": "ng/mL"}, {"measurement": "remaining at 30 min, 1 µM", "setting": "[16]", "value": 89, "unit": "%"}, {"measurement": "inhibition", "setting": "Plasmodium chabaudi [17]", "value": "Active"}, {"measurement": "Activity", "setting": "Plasmodium falciparum [18]", "value": "Active"}, {"measurement": "Tmax", "setting": "[19]", "value": 3.4, "unit": "h"}, {"measurement": "Cmax", "setting": "[20]", "value": 3070, "unit": "ng/mL"}, {"measurement": "half-life", "setting": "[21]", "value": 5.78, "unit": "h"}]}]}
